Data published in ChEMBL document CHEMBL4665766, “Synthesis and in vitro evaluation of vanillin derivatives as multi-target therapeutics for the treatment of Alzheimer's disease” (Bioorg Med Chem Lett, 2020).
Calls of active or inactive are those of the source. The calls are words filed in the database; no cut-off is given here.

How the values were obtained:
[1] = Potency index, ratio of test compound trolox equivalent to vanillin trolox equivalent for antioxidant activity assessed as ferric ion reducing activity by FRAP assay; format: functional
[2] = target: Cholinesterase (Equus caballus) (UniProt P81908); experiment: Potency index, ratio of rivastigmine IC50 to test compound IC50 for inhibition of equine BuChE
[3] = Antioxidant activity assessed as increase in total ferric ion reducing activity using FeCl3.H2O and TPTZ by measuring trolox equivalents at pH 3.6 measured at different time interval up to 150 mins by microplate reader based FRAP assay; format: functional; set-up: unit not given here; conditions: time min <=150
Cholinesterase = Cholinesterase (Equus caballus, UniProt P81908); experiment: (§1) Inhibition of equine BuChE by Ellman's method
Summary of the method: (§2)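 Equine serum BuChE stock at 22 U/mL in 20 mM Tris HCl (pH 7.5), diluted 3/100 before use. Methanol dilutions of compound (≤1% DMSO) were preincubated 10 min at 37°C with enzyme and 3 mM DTNB solution (phosphate/Hepes buffer, pH 7.5). Butyrylthiocholine iodide solution (15 mM) was then added, with 10 min further incubation, and absorbance was read at 415 nm. IC50 (50% activity inhibited) was taken from 3 independent experiments.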

[4] = Antioxidant activity assessed as trolox equivalent of AAPH-induced radical scavenging activity preincubated for 10 mins followed by AAPH addition and measured every minute for 35 mins by ORAC fluorescein assay; format: functional; conditions: time min <=35
Acetylcholinesterase = Acetylcholinesterase (Electrophorus electricus, UniProt O42275); experiment: (§3) Inhibition of electric eel AChE by Ellman's method
Summary of the method: (§4)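 Electrophorus electricus AChE stock at 22 U/mL in 20 mM Tris HCl (pH 7.5), diluted 1/100 before use. Compound dilution series in methanol (≤1% DMSO) was preincubated with enzyme and DTNB solution (3 mM, phosphate/Hepes 0.05 M/0.09 M, pH 7.5) for 10 min at 37°C. Acetylthiocholine iodide solution (15 mM) was then added for a further 10 min, and A415 was read. IC50 is the 50% activity inhibition point, from 3 independent experiments.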

[5] = Selectivity index, ratio of IC50 for electric eel AChE to IC50 for equine BuChE
Summary of the method: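 Ratio of Ellman-assay IC50 values, AChE IC50 divided by BuChE IC50. Electric eel AChE was diluted 1/100 with acetylthiocholine substrate. Equine BuChE was diluted 3/100 with butyrylthiocholine substrate. Both enzymes were preincubated with compound and DTNB for 10 min at 37°C, given 10 min with substrate, and read at 415 nm.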

[6] = Potency index, ratio of trolox to test compound for antioxidant activity assessed as trolox equivalent of AAPH scavenging activity by ORAC fluorescein assay; format: functional
Summary of the method: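 Compounds from 10 mM DMSO stocks and Trolox diluted in 75 mM phosphate buffer, pH 7.4. […] with 25 nM sodium fluorescein (solution concentration), then 0.15 M AAPH solution added. Fluorescence (ex 485, em 525 nm) […]. TE from comparing the slopes of Trolox and compound calibration curves; mean ± SD of 3 independent experiments.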

[7] = Antioxidant activity assessed as DPPH free radical scavenging activity after 1 hr by microplate reader based assay; format: functional
[8] = target: Cholinesterase (Equus caballus) (UniProt P81908); experiment: Potency index, ratio of neostigmine IC50 to test compound IC50 for inhibition of equine BuChE
[9] = target: Cholinesterase (Equus caballus) (UniProt P81908); experiment: as §1; summary of the method: as §2
[10] = target: Acetylcholinesterase (Electrophorus electricus) (UniProt O42275); experiment: as §3; summary of the method: as §4
Acetylcholinesterase (Electrophorus electricus), sequence (O42275 24-633 limits assumed): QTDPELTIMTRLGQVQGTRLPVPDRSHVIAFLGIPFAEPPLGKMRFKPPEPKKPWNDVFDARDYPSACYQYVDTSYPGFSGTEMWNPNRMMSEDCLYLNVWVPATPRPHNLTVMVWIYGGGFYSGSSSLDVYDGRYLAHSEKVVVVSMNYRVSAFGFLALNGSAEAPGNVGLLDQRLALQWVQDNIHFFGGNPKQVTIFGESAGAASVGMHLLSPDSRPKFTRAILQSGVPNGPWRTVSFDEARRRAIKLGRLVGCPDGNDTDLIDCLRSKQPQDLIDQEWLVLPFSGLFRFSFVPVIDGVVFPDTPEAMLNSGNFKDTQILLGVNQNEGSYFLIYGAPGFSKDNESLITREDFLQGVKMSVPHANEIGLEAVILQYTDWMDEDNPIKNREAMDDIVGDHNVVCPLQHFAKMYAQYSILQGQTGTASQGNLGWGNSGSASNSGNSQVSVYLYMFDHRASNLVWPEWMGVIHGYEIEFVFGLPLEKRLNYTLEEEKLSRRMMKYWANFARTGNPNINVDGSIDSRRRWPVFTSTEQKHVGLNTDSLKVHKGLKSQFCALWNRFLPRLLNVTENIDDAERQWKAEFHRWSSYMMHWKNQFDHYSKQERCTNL

Cholinesterase, sequence (P81908 whole entry): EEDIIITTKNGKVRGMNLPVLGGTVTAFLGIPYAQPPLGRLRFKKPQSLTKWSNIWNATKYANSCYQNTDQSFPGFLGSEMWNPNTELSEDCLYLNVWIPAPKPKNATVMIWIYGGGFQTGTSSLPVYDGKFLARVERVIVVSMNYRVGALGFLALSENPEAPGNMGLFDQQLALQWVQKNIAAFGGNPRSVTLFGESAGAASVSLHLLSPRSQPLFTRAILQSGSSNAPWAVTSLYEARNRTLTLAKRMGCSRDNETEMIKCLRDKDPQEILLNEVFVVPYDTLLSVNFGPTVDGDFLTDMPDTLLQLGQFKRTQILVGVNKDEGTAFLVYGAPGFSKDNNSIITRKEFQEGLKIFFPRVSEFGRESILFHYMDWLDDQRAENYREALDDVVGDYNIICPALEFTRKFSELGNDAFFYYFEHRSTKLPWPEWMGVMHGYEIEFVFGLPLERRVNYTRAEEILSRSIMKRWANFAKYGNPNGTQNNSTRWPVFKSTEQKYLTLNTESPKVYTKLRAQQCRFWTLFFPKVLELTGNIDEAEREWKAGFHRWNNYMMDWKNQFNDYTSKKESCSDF
Cholinesterase (Equus caballus), sequence (P81908 whole entry): as above
Acetylcholinesterase, sequence (O42275 whole entry): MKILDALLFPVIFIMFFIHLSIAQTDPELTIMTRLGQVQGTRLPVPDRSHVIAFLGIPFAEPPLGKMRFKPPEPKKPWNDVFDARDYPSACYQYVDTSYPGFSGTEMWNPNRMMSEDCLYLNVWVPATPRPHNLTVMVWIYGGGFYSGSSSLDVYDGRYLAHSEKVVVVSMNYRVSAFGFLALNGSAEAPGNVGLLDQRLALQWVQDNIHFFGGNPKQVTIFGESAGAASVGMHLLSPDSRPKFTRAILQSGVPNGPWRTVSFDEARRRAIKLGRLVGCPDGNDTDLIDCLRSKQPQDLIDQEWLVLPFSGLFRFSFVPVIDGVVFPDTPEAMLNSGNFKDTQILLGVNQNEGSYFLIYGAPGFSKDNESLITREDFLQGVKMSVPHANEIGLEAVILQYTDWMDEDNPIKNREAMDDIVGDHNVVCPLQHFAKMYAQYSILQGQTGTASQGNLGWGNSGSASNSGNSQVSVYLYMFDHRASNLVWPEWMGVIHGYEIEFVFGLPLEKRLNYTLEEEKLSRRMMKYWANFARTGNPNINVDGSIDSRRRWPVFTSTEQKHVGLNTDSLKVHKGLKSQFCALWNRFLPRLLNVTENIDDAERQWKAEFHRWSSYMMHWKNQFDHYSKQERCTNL

With `COc1cc(CN(CCCN2C(=O)c3cccc4cccc(c34)C2=O)Cc2ccc(O)c(OC)c2)ccc1O` the Ratio [1] was 25, the Ratio IC50 [2] was 3 and the Activity [3] was 0.49. The IC50 (Cholinesterase) was 0.27 µM, the Activity [4] was 9.43 and the IC50 (Acetylcholinesterase) was 14.3 µM. For the same compound, the Ratio IC50 [5] was 53.1, the Ratio [6] was 10 and the IC50 [7] was 16.7 µM. For the same compound, the Ratio IC50 [8] was 10.

With `COc1cc(CNCCCCN2C(=O)c3cccc4cccc(c34)C2=O)ccc1O` the Activity [3] was 0.26, the IC50 (Cholinesterase) was 0.9 µM and the Activity [4] was 8.1. For the same compound, the IC50 (Acetylcholinesterase) was 13.7 µM, the Ratio IC50 [5] was 15.2 and the IC50 [7] was 62 µM.

In the case of `COc1cc(CNCCCCCCCN2C(=O)c3cccc4cccc(c34)C2=O)ccc1O`, the Activity [3] is reported as 0.34, the IC50 (Cholinesterase) is reported as 1.5 µM and the Activity [4] is reported as 6.7. It also gave an IC50 (Acetylcholinesterase) of 3.33 µM, a Ratio IC50 [5] of 2.22 and an IC50 [7] of 70 µM.

With `COc1cc(C=O)ccc1O` [VANILLIN] the Activity [3] was 0.02, the inhibition [9] was “inactive” and the Activity [4] was 2.2. The inhibition [10] was “inactive” and the IC50 [7] was 7920 µM.

Compound `COc1cc(CNCCCNC(=O)c2ccccc2CO)ccc1O` has an Activity [3] of 0.96 and an IC50 [7] of 113 µM.

`COc1cc(CNCCCCCCN2C(=O)c3ccccc3C2=O)ccc1O` showed an Activity [3] of 0.23, an IC50 (Cholinesterase) of 0.37 µM and an Activity [4] of 13.2. For the same compound, the IC50 (Acetylcholinesterase) was 4.67 µM, the Ratio IC50 [5] was 12.6 and the IC50 [7] was 82.3 µM.

`CN(C)C(=O)Oc1cccc([N+](C)(C)C)c1` [NEOSTIGMINE] gave an IC50 (Cholinesterase) of 2.93 µM, an IC50 (Acetylcholinesterase) of 7.5 µM and a Ratio IC50 [5] of 2.56.
